# SENP1 inh = SENP1 (human) catalytic domain inhibition | Q9P0U3 | recombinant SENP1 catalytic domain, CyPet-SUMO1-YPet FRET cleavage | inhibition, % at 10 µM | 360,000 tested, 0.21% active | AID 624204;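 active = inhibition at least 30% at 10 µM, raw YFP signal under a set limit, fluorescence ratio 0.5 to 1.5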;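 also: 0% = enzyme with DMSO and 100% = no enzyme wells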
# Target sequence (Q9P0U3 419-644 limits assumed): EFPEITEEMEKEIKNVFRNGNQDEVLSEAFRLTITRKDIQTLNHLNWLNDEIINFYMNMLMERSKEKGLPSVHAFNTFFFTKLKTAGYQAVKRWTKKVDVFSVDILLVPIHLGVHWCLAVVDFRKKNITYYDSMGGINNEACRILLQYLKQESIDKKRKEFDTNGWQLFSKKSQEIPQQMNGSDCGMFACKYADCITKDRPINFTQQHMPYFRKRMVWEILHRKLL
#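 system = hSENP1 catalytic domain, recombinant | reagent = SFCypet-SUMO1-SFYpet substrate at 25 nM | doses = one dose per compound, 10 µM, 0.5% DMSO | incubation = enzyme reaction for 50 min at room temperature, dark | measured by = FRET, CFP and YFP emission | controls = no-enzyme low, enzyme-DMSO high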
# iPSC survival up = increases survival of single human iPS cells; survival enhancement, % at 20 µM; hiPSC single-cell survival, ATPlite luminescence; 100% = ROCK inhibitor wells, 0% = DMSO; 360,000 tested, 0.044% active; AID 602274; in the data active = survival enhancement above about 18%;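 also: cells exposed to compounds for 16 hours before the ATP read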
# NR3A LBD binder = modulates the human NR3A ligand-binding domain; NR3A LBD differential scanning fluorimetry, Tm shift; 0% = protein alone, 100% = glycine-bound protein; Tm shift relative to glycine control, % at 25 µM; 340,000 tested, 2.5% active; AID 1259313;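 active = melting temperature shift of at least 10% of the positive control shift, at one fixed dose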
# Arr AP2 block = inhibitors of human beta-arrestin and AP2 interaction | FITC-arrestin peptide / GST-AP2 beads, flow cytometry; AP2 beta2 appendage carries R879A mutation | inhibition, % at 10 µM | 340,000 tested, 0.31% active;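 active = inhibition above a set limit, near 3 SD of compounds lacking own fluorescence, cut at about 54% in these data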;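 also: plate controls were DMSO wells for no effect and 5 µM unlabelled arrestin peptide for full effect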
#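 System: GST-AP2 R879A glutathione beads. Medium: PBS with 0.05% Tween 20 and 0.1% BSA. Also added: FITC-arrestin peptide, 50 nM. Incubation: 12 min plus 1 h, RT. Measured by: high-throughput flow cytometry of beads, ex 488, em 535 nm. Evaluation: percent drop in bead-associated FITC signal.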
# FAS-TE inh = blocks the thioesterase domain of human fatty acid synthase. P49327. recombinant FAS-TE, OMFH fluorogenic substrate, fluorescence endpoint. inhibition, % at 15 µM. 360,000 tested, 0.67% active. AID 602261;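 active = compounds whose normalised, plate-corrected inhibition of enzyme fluorescence in the single-dose primary screen is 50% or more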;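 also: 0% = DMSO with enzyme and 100% = substrate without enzyme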
# H9c2 protect = myocardial damage modulation in H9c2 cells | H9c2 cardiomyocytes, H2O2 injury protection, ATPLite, 2 h | protection from H2O2 cell death, % at 20 µM | 360,000 tested, 0.63% active | AID 588492;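 active = compounds giving at least 50% protection of heart cells from peroxide-induced death in the single-dose screen, raw or plate-pattern-corrected value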;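 also: 0% = DMSO wells with peroxide and 100% = DMSO wells without peroxide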
# FAS-TE conf = FAS thioesterase (human) inhibition, confirmation; recombinant FAS-TE, OMFH fluorogenic substrate, fluorescence; inhibition, % at 15 µM; AID 624325; shares compounds with FAS-TE inh; 2,300 tested, 45% active;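 active = compounds inhibiting the enzyme by at least 50% at 15 µM in any one of the replicates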;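 also: 0% = enzyme with DMSO only and 100% = wells lacking enzyme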
# An asterisk follows results filed as active; . = not tested or not shown. This is a sample that favours compounds with a hit; in the whole collection about 4% have one here.
SMILES,SENP1 inh,iPSC survival up,NR3A LBD binder,Arr AP2 block,FAS-TE inh,H9c2 protect,FAS-TE conf
CCOc1cc(/C=N/NC(=O)Cc2ccc(C(F)(F)F)cc2[N+](=O)[O-])c(Br)cc1OC,0,-4,-1,18,1,-3,.
COC(=O)c1ccccc1NC(=O)CN1CCN(c2ccccn2)CC1,0,-3,-1,-6,3,7,.
COc1ccc(NC(=O)C(c2ccccc2F)n2c(=O)c(-c3cc4ccccc4[nH]3)nc3ccccc32)cc1 (centres undefined),-18,.,.,.,.,.,.
CCCc1nc2ccc(C)cn2c1Cc1ccc(OC)cc1C,-17,0,.,.,-4,-8,.
O=C(CSc1nc2ccccc2c(=O)n1-c1ccc(F)c(Cl)c1)Nc1ccc2c(c1)CCC2,-2,-2,.,.,61*,-4,15
O=C(CCCn1c(SCc2cccc([N+](=O)[O-])c2)nc2ccccc2c1=O)NCC1CCCO1 (centres undefined),0,0,1,3,86*,14,30
Cc1cc2cc(CNC(=S)Nc3ccc(OC(F)F)cc3)ccc2[nH]1,-6,-1,4,-11,9,-18,.
Cc1ccc(NC(=O)CCC(=O)c2ccc(F)cc2)cc1Cl,2,-2,-2,3,7,-2,.
O=C(Nc1nc2ccccc2s1)c1ccc([N+](=O)[O-])o1,-1,-1,3,5,30,-10,.
O=C(CCC(=O)Nc1cccc(Cl)c1)N/N=C/c1cc([N+](=O)[O-])ccc1O,-3,0,3,-17,65*,48,83*
Cc1nc2ccc(NC(=O)c3cccs3)cc2s1,-1,1,-6,4,-3,0,.
CCOC(=O)C1=CCC(C(C)(C)C)N(S(=O)(=O)c2ccc(C)cc2)C1 (centres undefined),0,0,.,.,13,-2,.
CCCCNC(=O)C(=O)Nc1ccc2c(c1)N(S(=O)(=O)c1cccs1)CCC2,0,-2,.,.,19,-4,.
Cc1ccc2nc(N/C(N)=N/S(=O)(=O)c3ccc([N+](=O)[O-])cc3)nc(C)c2c1,0,1,-3,3,67*,-8,55*
COc1ccc(Cn2cc(CN3CCc4onc(-c5ccc(Br)cc5)c4C3=O)nn2)cc1,2,.,.,.,.,.,.
CCn1ncc(C(=O)Nc2ccc(F)cc2)c1C,2,0,-1,-12,-6,-1,.
Cc1cccc(NC(=O)c2nc[nH]c2C(=O)NCCN(CCNC(=O)c2[nH]cnc2C(=O)Nc2cccc(C)c2)CCNC(=O)c2[nH]cnc2C(=O)Nc2cccc(C)c2)c1,2,3,14*,9,84*,8,1
N#Cc1ccsc1NC(=O)COC(=O)c1ccc(NC(N)=O)cc1,-2,0,-2,2,3,-4,.
CCOc1ccc2cc(S(=O)(=O)N3CCCCC3)ccc2c1,0,0,-2,1,24,-17,.
O=C1[C@H]2[C@@H](c3ccc(F)cc3)N3C(=O)N(c4cccc(Br)c4)C(=O)[C@@]3(Cc3ccccc3)[C@H]2C(=O)N1C1CCCCC1,1,0,-6,-10,80*,-9,35
COc1cccc(CNC(=O)[C@@H]2CCCN2C(=O)[C@H]2CCCCN2C(=O)c2ccccc2)c1,3,0,.,.,-14,.,.
CC(=O)N1N=C(c2ccc(Br)cc2)CC1c1cccc([N+](=O)[O-])c1 (centres undefined),3,0,.,.,62*,-20,49*
COc1ccc(S(=O)(=O)N2CCOC2CNC(=O)C(=O)NCc2ccc3c(c2)OCO3)cc1C (centres undefined),0,-1,.,.,1,-2,.
COC(=O)CCC(=O)NNC(=O)c1cccc(Br)c1,2,0,4,11,-12,-1,.
Nc1ccccc1C(=O)NCc1ccc(F)cc1,3,0,0,-10,-6,3,.
SMILES,SENP1 inh,iPSC survival up,NR3A LBD binder,Arr AP2 block,FAS-TE inh,H9c2 protect,FAS-TE conf
CC1(C(=O)NS(=O)(=O)Cc2cccc(Cl)c2)CCN1C(=O)CCc1cccs1 (centres undefined),2,1,.,.,-7,4,.
Cc1cc(/C=C(\C#N)C(=O)Nc2ccc(F)cc2)c(C)n1-c1ccc(N2CCOCC2)c([N+](=O)[O-])c1,-5,-3,-3,10,62*,-3,-2
CCNc1ccc(C(=O)N/N=C/c2c(C)nn(-c3ccccc3)c2N2CCCC2)cc1[N+](=O)[O-],6,2,3,7,70*,19,22
C[C@@]12C(=O)Nc3cc(F)ccc3C(=O)N1[C@H]1c3ccccc3OC[C@@H]1[C@@H]2c1ccccc1,-14,-2,-6,-3,69*,-3,48*
O=C(Nc1ccc(C(=O)O)cc1)/C(=C\c1ccc([N+](=O)[O-])cc1)NC(=O)c1ccc(Br)cc1,0,0,-4,1,82*,-4,91*
COc1ccc2cc3cc(C(=O)N4CCCC(C)C4)oc3nc2c1 (centres undefined),1,1,5,3,71*,-1,71*
Cc1ccc(S(=O)(=O)Cn2nnnc2C(c2ccccc2)N2CCN(c3ccccc3)CC2)cc1 (centres undefined),1,3,2,-1,57*,-7,8
COc1ccc(S(=O)(=O)N2CCCC(c3cc(C(=O)NCc4cccnc4)no3)C2)cc1 (centres undefined),0,-2,.,.,0,-6,.
CCN(CC)C(=O)C1=C(C)N(CCCOC)C(=O)C(CC(=O)NCCCCc2ccccc2)C1 (centres undefined),1,-1,.,.,-8,-6,.
O=C(Cn1nc(-c2ccco2)ccc1=O)Nc1cc(C(F)(F)F)ccc1Cl,3,0,-1,-2,52*,-2,73*
Cc1ccc([N+](=O)[O-])cc1S(=O)(=O)NCC1COc2ccccc2O1 (centres undefined),0,0,-7,17,66*,-4,60*
